Tests used:
[1] = system: RPMI-8226; assay: Inhibition of cell growth in drug resistant 8226 myeloma cell line; type: functional, cell-based; conditions: Homo sapiens
[2] = system: RPMI-8226; assay: Inhibition of cell growth in drug sensitive 8226 myeloma cell line; type: functional, cell-based; conditions: Homo sapiens
[3] = system: A549; assay: Inhibition of cell growth in (A-549) lung cell line; type: functional, cell-based; conditions: Homo sapiens
[4] = system: A-375; assay: Inhibition of cell growth in (A375) melan cell line; type: functional, cell-based; conditions: Homo sapiens
[5] = Number of colony forming cells of human gynecologic tumor showing sensitivity among the 4 colony forming cells tested in vitro at compound concentration of 0.2 uM; type: functional
Method in brief: (§1)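 Fresh human tumor specimens from patients at the Arizona Cancer Center, run in the human tumor cloning (colony-forming) assay by a standard protocol. Read-out was [3H]thymine uptake by tumor-colony-forming cells.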

[6] = Number of colony forming cells of human gynecologic tumor showing sensitivity among the 4 colony forming cells tested in vitro at compound concentration of 2.0 uM; type: functional; method in brief: as §1
[7] = Number of colony forming cells of human gynecologic tumor showing sensitivity among the 4 colony forming cells tested in vitro at compound concentration of 20 uM; type: functional; method in brief: as §1
[8] = Number of colony forming cells of human lung tumor showing sensitivity among the 2 colony forming cells tested in vitro at compound concentration of 20 uM; type: functional; method in brief: as §1
[9] = Number of colony forming cells of human ovary tumor showing sensitivity among the 10 colony forming cells tested in vitro at compound concentration of 0.2 uM; type: functional, Female gonad; method in brief: as §1
[10] = Number of colony forming cells of human ovary tumor showing sensitivity among the 10 colony forming cells tested in vitro at compound concentration of 20 uM; type: functional, Female gonad; method in brief: as §1
[11] = Number of colony forming cells of human lung tumor showing sensitivity among the 2 colony forming cells tested in vitro at compound concentration of 0.2 uM; type: functional; method in brief: as §1
[12] = Number of colony forming cells of human sarcoma tumor showing sensitivity among the 2 colony forming cells tested in vitro at compound concentration of 0.2 uM; type: functional
Method in brief: (§2)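 Fresh human tumor specimens, obtained from patients at the Arizona Cancer Center, were tested as tumor-colony-forming cells in the human tumor cloning assay. Sensitivity was scored as a 50% or greater decrease in […] uptake by treated colony-forming cells relative to untreated control colony-forming cells. The value is the count of sensitive specimens among those tested.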

[13] = Number of colony forming cells of human sarcoma tumor showing sensitivity among the 8 colony forming cells tested in vitro at compound concentration of 2.0 uM; type: functional; method in brief: as §2
[14] = Number of colony forming cells of human sarcoma tumor showing sensitivity among the 8 colony forming cells tested in vitro at compound concentration of 20 uM; type: functional; method in brief: as §2
[15] = Number of colony forming cells of human melanoma tumor showing sensitivity among the 10 colony forming cells tested in vitro at compound concentration of 20 uM; type: functional; method in brief: as §1
[16] = Number of colony forming cells of human melanoma tumor showing sensitivity among the 5 colony forming cells tested in vitro at compound concentration of 0.2 uM; type: functional; method in brief: as §1
[17] = system: Breast carcinoma cell; assay: Number of colony forming cells of human breast tumor showing sensitivity among the 4 colony forming cells tested in vitro at compound concentration of 20 uM; type: functional; method in brief: as §1
[18] = Number of colony forming cells of human stomach tumor showing sensitivity among the 1 colony forming cells tested in vitro at compound concentration of 2.0 uM; type: functional; method in brief: as §2
[19] = Number of colony forming cells of human stomach tumor showing sensitivity among the 1 colony forming cells tested in vitro at compound concentration of 20 uM; type: functional; method in brief: as §2
[20] = Number of colony forming cells of human myeloma tumor showing sensitivity among the 2 colony forming cells tested in vitro at compound concentration of 0.2 uM; type: functional; method in brief: as §1
[21] = Number of colony forming cells of human myeloma tumor showing sensitivity among the 2 colony forming cells tested in vitro at compound concentration of 2.0 uM; type: functional; method in brief: as §1
[22] = Number of colony forming cells of human myeloma tumor showing sensitivity among the 2 colony forming cells tested in vitro at compound concentration of 20 uM; type: functional; method in brief: as §1
[23] = Number of colony forming cells of human ovary tumor showing sensitivity among the 11 colony forming cells tested in vitro at compound concentration of 2.0 uM; type: functional, Female gonad; method in brief: as §1
[24] = Number of colony forming cells of human stomach tumor showing sensitivity among the 1 colony forming cells tested in vitro at compound concentration of 0.2 uM; type: functional; method in brief: as §2
[25] = system: Breast carcinoma cell; assay: Number of colony forming cells of human breast tumor showing sensitivity among the 4 colony forming cells tested in vitro at compound concentration of 0.2 uM; type: functional; method in brief: as §1
[26] = system: L1210; assay: Inhibition of cell growth in (L1210 leukemia) MDR cells determined by MTT assay; type: functional, cell-based; conditions: Mus musculus
[27] = system: L1210; assay: Inhibition of cell growth in drug sensitive L1210 leukemia cell line determined by MTT assay; type: functional, cell-based; conditions: Mus musculus
[28] = system: MCF7; assay: Inhibition of cell growth in (MCF7 breast) dox cell line; type: functional, cell-based; conditions: Homo sapiens
[29] = system: MCF7; assay: Inhibition of cell growth in (MCF7 breast) mitox cell line; type: functional, cell-based; conditions: Homo sapiens
[30] = system: MCF7; assay: Inhibition of cell growth in drug sensitive MCF-7 breast cell line; type: functional, cell-based; conditions: Homo sapiens
[31] = system: OVCAR-3; assay: Inhibition of cell growth in (OVCAR-3) ovarian cell line; type: functional, cell-based; conditions: Homo sapiens
[32] = system: WiDr; assay: Inhibition of cell growth in drug resistant WiDr colon cell line; type: functional, cell-based; conditions: Homo sapiens
[33] = system: WiDr; assay: Inhibition of cell growth in drug sensitive WiDr colon cell line; type: functional, cell-based; conditions: Homo sapiens
[34] = Number of colony forming cells of human lung tumor showing sensitivity among the 2 colony forming cells tested in vitro at compound concentration of 2.0 uM; type: functional; method in brief: as §1
[35] = Number of colony forming cells of human melanoma tumor showing sensitivity among the 10 colony forming cells tested in vitro at compound concentration of 2.0 uM; type: functional; method in brief: as §1
[36] = system: Breast carcinoma cell; assay: Number of colony forming cells of human breast tumor showing sensitivity among the 4 colony forming cells tested in vitro at compound concentration of 2.0 uM; type: functional; method in brief: as §1
[37] = system: MCF7; assay: Cytotoxicity was measured as 50% inhibition of cell growth in drug sensitive MCF-7 breast cell line; type: functional, cell-based, Mus musculus; conditions: Homo sapiens
[38] = system: L1210; assay: Cytotoxicity was measured as 50% inhibition of cell growth in drug sensitive L1210 leukemia cell line and is determined by MTT assay; type: functional, cell-based, Homo sapiens; conditions: Mus musculus

N#CC1CN1C(=O)Nc1ccccc1 (stereo not drawn)
IC50 [1]: 8 µM | IC50 [2]: 5.3 µM | IC50 [3]: 9 µM | IC50 [4]: 11 µM | Sensitivity [5]: 0 | Sensitivity [6]: 2 | Sensitivity [7]: 3 | Sensitivity [8]: 2 | Sensitivity [9]: 3 | Sensitivity [10]: 10 | Sensitivity [11]: 0 | Sensitivity [12]: 2 | Sensitivity [13]: 4 | Sensitivity [14]: 5 | Sensitivity [15]: 10 | Sensitivity [16]: 3 | Sensitivity [17]: 3 | Sensitivity [18]: 1 | Sensitivity [19]: 1 | Sensitivity [20]: 2 | Sensitivity [21]: 2 | Sensitivity [22]: 2 | Sensitivity [23]: 10 | Sensitivity [24]: 1 | Sensitivity [25]: 2 | IC50 [26]: 11 µM | IC50 [27]: 1.2 µM | IC50 [28]: 2.6 µM | IC50 [29]: 4.3 µM | IC50 [30]: 2.9 µM | IC50 [31]: 6.8 µM | IC50 [32]: 12 µM | IC50 [33]: 5 µM | Sensitivity [34]: 1 | Sensitivity [35]: 8 | Sensitivity [36]: 2

N#CC1CN1C(N)=O (stereo not drawn)
IC50 [4]: > 90 µM | IC50 [26]: > 90 µM | IC50 [27]: > 90 µM | IC50 [28]: > 54 µM | IC50 [29]: > 54 µM | IC50 [30]: > 54 µM | IC50 [31]: > 90 µM

CC(C)(C)NC(=O)N1CC1C#N (stereo not drawn)
IC50 [1]: 216 µM | IC50 [2]: 120 µM | IC50 [3]: 180 µM | IC50 [4]: 418 µM | IC50 [26]: 457 µM | IC50 [27]: 132 µM | IC50 [28]: 190 µM | IC50 [29]: 120 µM | IC50 [30]: > 300 µM | IC50 [31]: 186 µM | IC50 [32]: > 300 µM | IC50 [33]: 180 µM

N#CC1CN1C(=O)Nc1ccc(S(N)(=O)=O)cc1 (stereo not drawn)
IC50 [1]: > 38 µM | IC50 [2]: > 38 µM | IC50 [3]: > 38 µM | IC50 [4]: 188 µM | IC50 [26]: > 38 µM | IC50 [27]: > 38 µM | IC50 [28]: > 15 µM | IC50 [29]: > 15 µM | IC50 [30]: > 15 µM | IC50 [31]: 188 µM | IC50 [32]: > 38 µM | IC50 [33]: > 38 µM

N#CC1CN1C(=O)Nc1ccc([N+](=O)[O-])cc1 (stereo not drawn)
IC50 [1]: 8.6 µM | IC50 [2]: 9.1 µM | IC50 [3]: 3.9 µM | IC50 [4]: 3.9 µM | IC50 [26]: 2.6 µM | IC50 [27]: 2.6 µM | IC50 [28]: 3 µM | IC50 [29]: 3 µM | IC50 [30]: 3 µM | IC50 [31]: 6.5 µM | IC50 [32]: 3.7 µM | IC50 [33]: 4.3 µM

N#CC1CN1C(=O)Nc1cccc2ccccc12 (stereo not drawn)
IC50 [1]: 8.9 µM | IC50 [2]: 8 µM | IC50 [3]: 2.5 µM | IC50 [4]: 4.2 µM | IC50 [26]: 2.5 µM | IC50 [27]: 7.2 µM | IC50 [28]: 1.7 µM | IC50 [29]: 2 µM | IC50 [30]: 2 µM | IC50 [31]: 5.9 µM | IC50 [32]: 2.5 µM | IC50 [33]: 2.4 µM

N#CC1CN1C(=O)NCc1ccccc1 (stereo not drawn)
IC50 [1]: 11 µM | IC50 [2]: 9 µM | IC50 [3]: 7.4 µM | IC50 [4]: 11 µM | IC50 [26]: 10 µM | IC50 [27]: 3.8 µM | IC50 [28]: 6 µM | IC50 [29]: 3.4 µM | IC50 [30]: 7.4 µM | IC50 [31]: 5 µM | IC50 [32]: 10 µM | IC50 [33]: 5.3 µM

CCOC(=O)CNC(=O)N1CC1C#N (stereo not drawn)
IC50 [1]: 30 µM | IC50 [2]: 25 µM | IC50 [3]: 24 µM | IC50 [4]: 51 µM | IC50 [37]: 15 µM | IC50 [26]: 13 µM | IC50 [28]: 17 µM | IC50 [29]: 11 µM | IC50 [32]: 33 µM | IC50 [33]: 31 µM | IC50 [38]: 13 µM

N#CC1CN1C(=O)Nc1ccc(Cl)cc1Cl (stereo not drawn)
IC50 [1]: 9.4 µM | IC50 [2]: 4.7 µM | IC50 [3]: 2.5 µM | IC50 [4]: > 39 µM | IC50 [26]: 33 µM | IC50 [27]: 207 µM | IC50 [28]: 1.1 µM | IC50 [29]: 0.35 µM | IC50 [30]: 0.9 µM | IC50 [31]: 35 µM | IC50 [32]: 1.9 µM | IC50 [33]: 2.2 µM

N#CC1CN1C(=O)Nc1ccc(Cl)c(Cl)c1 (stereo not drawn)
IC50 [1]: 2.7 µM | IC50 [2]: 1.1 µM | IC50 [3]: 7.5 µM | IC50 [4]: 5.9 µM | IC50 [26]: 7.2 µM | IC50 [27]: 2.6 µM | IC50 [28]: 7.2 µM | IC50 [29]: 4.4 µM | IC50 [30]: 4.6 µM | IC50 [31]: 5.6 µM | IC50 [32]: 14 µM | IC50 [33]: 7 µM
